# In ChEMBL document CHEMBL3124897, “A dynamic G-quadruplex region regulates the HIV-1 long terminal repeat promoter” (J Med Chem, 2013):
# Activity calls are given as the source filed them. No cut-off for these calls is given here.
# Assays:
# [1] = tested on: Human immunodeficiency virus 1; assay: Binding affinity to HIV 1 HXB2 G-quadruplex LTR-2 DNA assessed as change in melting temperature at 16 uM after 24 hrs by circular dichroism spectropolarimeter analysis in the presence of K+
# Outline: (§1)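 Oligonucleotides at 4 µM final in 10 mM lithium cacodylate, pH 7.4, with or without 100 mM KCl. Annealed at 95 °C for 5 min, slowly cooled, measured after 24 h. Ligand added after annealing at 16 µM final. CD melting from 20–95 °C, 1 min equilibration per step. Tm taken from a van't Hoff two-state fit.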
# [2] = tested on: Human immunodeficiency virus 1; assay: Binding affinity to HIV 1 HXB2 G-quadruplex LTR-2 DNA assessed as change in melting temperature at 16 uM after 24 hrs by circular dichroism spectropolarimeter analysis in the absence of K+; outline: as §1
# [3] = tested on: Human immunodeficiency virus 1; assay: Binding affinity to HIV 1 HXB2 G-quadruplex FL-LTR DNA assessed as blocking sites at G-tracts (4 to 2) after 20 mins by Taq polymerase stop assay
# Outline: (§2)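 Primer was 5'-32P-labelled (72 nM) and annealed to full-length LTR template (36 nM) in 10 mM lithium cacodylate, pH 7.4. Template was incubated with ligand plus 100 mM KCl for 20 min at room temperature. Extension used Taq Gold polymerase (2 U) at 47°C for 30 min. Reactions were stopped by EtOH precipitation, run on a 12% denaturing gel and read by phosphorimaging as stop sites at G-tracts.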
# [4] = tested on: Human immunodeficiency virus 1; assay: Binding affinity to HIV 1 HXB2 G-quadruplex FL-LTR DNA assessed as blocking at G-tracts (6 and 5) after 20 mins by Taq polymerase stop assay; outline: as §2
# [5] = tested on: Human immunodeficiency virus 1; assay: Binding affinity to HIV 1 HXB2 G-quadruplex LTR-FL DNA assessed as change in melting temperature at 16 uM after 24 hrs by circular dichroism spectropolarimeter analysis in the presence of K+; outline: as §1
# [6] = tested on: Human immunodeficiency virus 1; assay: Binding affinity to HIV 1 HXB2 G-quadruplex LTR-3 DNA assessed as change in melting temperature at 16 uM after 24 hrs by circular dichroism spectropolarimeter analysis in the presence of K+; outline: as §1
# [7] = tested on: Human immunodeficiency virus 1; assay: Binding affinity to HIV 1 HXB2 G-quadruplex LTR-3 DNA assessed as change in melting temperature at 16 uM after 24 hrs by circular dichroism spectropolarimeter analysis in the absence of K+; outline: as §1
# [8] = tested on: Human immunodeficiency virus; assay: Binding affinity to HIV 1 HXB2 G-quadruplex LTR-4 DNA assessed as change in melting temperature at 16 uM after 24 hrs by circular dichroism spectropolarimeter analysis in the presence of K+; outline: as §1
# [9] = tested on: Human immunodeficiency virus 1; assay: Binding affinity to HIV 1 HXB2 G-tract mutant m5/m4 FL-LTR assessed as formation of LTR G-quadruplex by Taq polymerase stop assay
# Outline: (§3)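 Primer extension on wild-type or mutant full-length LTR templates in 100 mM K+ with 100 nM ligand. Labelled primer (72 nM) annealed to template (36 nM) in 10 mM lithium cacodylate, pH 7.4. Ligand/KCl incubation 20 min at room temperature, then Taq Gold extension at 47°C for 30 min. Products on 12% denaturing gel, phosphorimaging of stop sites.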
# [10] = tested on: Human immunodeficiency virus 1; assay: Inhibition of HIV 1 HXB2 G-tract mutant m5 LTR DNA assessed as reduction in promoter activity at 1.5 to 6 uM after 24 hrs by luciferase assay
# Outline: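 HEK 293T cells (5.5×10^4 per well) transfected with LTR-firefly luciferase vector plus HSV-TK Renilla control vector (200 ng each). Cells treated with ligand at 1.5–6.0 µM. Firefly signal normalized to Renilla and expressed relative to untreated control. n = 3, mean ± s.d., Student's t-test.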
# [11] = tested on: Human immunodeficiency virus 1; assay: Inhibition of wild-type HIV 1 HXB2 LTR DNA assessed as reduction in promoter activity after 24 hrs by GFP reporter assay in the absence of Tat
# Outline: (§4)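 HEK 293T cells (2×10^5) transfected with LTR-EGFP plasmid, with or without Tat. Ligand (1.5–6.0 µM) added 4 h after transfection, then incubated overnight. Mean EGFP fluorescence measured by flow cytometry, 30000 events, gated on GFP+ cells with viable morphology. n = 3, mean ± s.d., Student's t-test.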
# [12] = Cytotoxicity against human TZM-bl cells at 0.1 to 6 uM after 48 hrs; type: cell-based
# Outline: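 TZM-bl cells (2×10^4 per well) grown overnight, then exposed to compound in DMSO carrier at 37°C. Viability read after 48 h with Cell Titer Blue reagent.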
# [13] = tested on: Human immunodeficiency virus 1; assay: Binding affinity to HIV 1 HXB2 G-tract mutant m3'' FL-LTR assessed as effect on LTR G-quadruplex formation by Taq polymerase stop assay; outline: as §3
# [14] = tested on: Human immunodeficiency virus 1; assay: Binding affinity to HIV 1 HXB2 G-tract mutant m2 FL-LTR assessed as formation of LTR-2 G-quadruplex by Taq polymerase stop assay; outline: as §3
# [15] = tested on: Human immunodeficiency virus 1; assay: Binding affinity to HIV 1 HXB2 G-tract mutant m3 FL-LTR assessed as formation of LTR-4 G-quadruplex by Taq polymerase stop assay; outline: as §3
# [16] = tested on: Human immunodeficiency virus 1; assay: Antiviral activity against Nef-deficient HIV 1 NL4-3 infected in human TZM-bl cells assessed as inhibition of viral replication at 3 to 6 uM after 48 hrs by luciferase reporter gene assay; type: functional, organism-based
# Outline: (§5)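 TZM-bl cells (HIV-1 LTR-luciferase reporter line), 2×10^4 per well, grown overnight. Ligand preincubated with medium and wild-type or Nef-defective NL4-3 virus for 4 h before infection. Virus stocks were made by transfecting HEK 293T with proviral genomes and amplified in MT2 cells. Luciferase read on lysates after 48 h at 37°C. Values relative to DMSO-only infected control, n = 3, ±SEM.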
# [17] = tested on: Human immunodeficiency virus 1; assay: Binding affinity to HIV 1 HXB2 G-tract mutant m3' FL-LTR assessed as effect on LTR G-quadruplex formation by Taq polymerase stop assay; outline: as §3
# [18] = tested on: Human immunodeficiency virus 1; assay: Inhibition of wild-type HIV 1 HXB2 LTR DNA assessed as reduction in promoter activity at 6 uM after 24 hrs by GFP reporter assay in the presence of Tat
# Outline: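 HEK 293T cells (2×10^5) transfected with pcLTR-EGFP, with Tat present. Ligand (1.5–6.0 µM) added 4 h after transfection and left overnight. Flow cytometry gated on GFP+ cells of viable morphology, 30000 events per sample; mean EGFP fluorescence read. n = 3, mean ± s.d., t-test.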
# [19] = tested on: Human immunodeficiency virus 1; assay: Binding affinity to HIV 1 HXB2 G-tract mutant m1 FL-LTR assessed as effect on LTR G-quadruplex formation by Taq polymerase stop assay; outline: as §3
# [20] = tested on: Human immunodeficiency virus 1; assay: Inhibition of wild-type HIV 1 HXB2 LTR DNA assessed as reduction in promoter activity at 1.5 to 6 uM after 24 hrs by luciferase assay; set-up: scale not given: the % may be the effect or the level left
# Outline: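 HEK 293T cells (5.5×10^4 per well) co-transfected with LTR-driven firefly luciferase (pGL4.10Luc2/LTR) and TK-promoter Renilla luciferase (pGL4.74), 200 ng each. Treated with ligand at 1.5–6.0 µM. Firefly signal normalized to Renilla. n = 3, mean ± s.d., Student's t-test.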
# [21] = tested on: Human immunodeficiency virus 1; assay: Binding affinity to HIV 1 HXB2 G-tract mutant m6' FL-LTR assessed as formation of LTR-2 and LTR-3 G-quadruplex by Taq polymerase stop assay; outline: as §3
# [22] = tested on: Human immunodeficiency virus 1; assay: Binding affinity to HIV 1 HXB2 G-tract mutant m6 FL-LTR DNA assessed as formation of LTR-2 G-quadruplex by Taq polymerase stop assay; outline: as §3
# [23] = tested on: Human immunodeficiency virus 1; assay: Antiviral activity against wild type HIV 1 NL4-3 infected in human TZM-bl cells assessed as inhibition of viral replication at 3 to 6 uM after 48 hrs by luciferase reporter gene assay; type: functional, organism-based; outline: as §5
# [24] = tested on: Human immunodeficiency virus 1; assay: Inhibition of wild-type HIV 1 HXB2 LTR DNA assessed as reduction in promoter activity after 24 hrs by GFP reporter assay in the presence of Tat; outline: as §4
Compound,ΔTm [1],ΔTm [2],Activity [3],Activity [4],ΔTm [5],ΔTm [6],ΔTm [7],ΔTm [8],inhibition [16],inhibition [23],inhibition [24],further results
C[n+]1ccc(-c2c3nc(c(-c4cc[n+](C)cc4)c4ccc([nH]4)c(-c4cc[n+](C)cc4)c4ccc([nH]4)c(-c4cc[n+](C)cc4)c4nc2C=C4)C=C3)cc1,33.4 °C,12.4 °C,inactive,Active,4.5 °C,38 °C,22.9 °C,43.9 °C,,,,
CN(C)c1ccc(Nc2c3ccc(NC(=O)CCN4CCCC4)cc3nc3cc(NC(=O)CCN4CCCC4)ccc23)cc1,39.9 °C,17.6 °C,inactive,Active,5.6 °C,42.3 °C,12.9 °C,54 °C,Active,Active,Dose-dependent effect,Activity [9]: inactive; Activity [10]: inactive; inhibition ([11]; concentration not given here): 30%; Activity [12]: Non-toxic; Activity [13]: inactive; Activity [14]: inactive; Activity [15]: Active; Activity [17]: inactive; inhibition [18]: 50%; Activity [19]: inactive; Activity [20]: 70%; Activity [21]: Active; Activity [22]: Active
C[n+]1ccccc1-c1c2nc(c(-c3cccc[n+]3C)c3ccc([nH]3)c(-c3cccc[n+]3C)c3ccc([nH]3)c(-c3cccc[n+]3C)c3nc1C=C3)C=C2,,,,,,,,,inactive,inactive,inactive,inhibition [11]: inactive
O=C1c2ccc3c4ccc5c6c(ccc(c7ccc(c2c37)C(=O)N1CCN1CCCCC1)c64)C(=O)N(CCN1CCCCC1)C5=O,31.1 °C,13.8 °C,,,8.8 °C,16.4 °C,15 °C,55.8 °C,,,,
